We go through 17 compounds from ChEMBL document CHEMBL1149261, “New constrained "molecular tongs" designed to dissociate HIV-1 protease dimer” (J Med Chem, 2004).

For test [1], the target named is T1, Human immunodeficiency virus type 1 protease (Human immunodeficiency virus 1, UniProt Q72874). Nature of the test: Inhibition of HIV1 protease. Summed up:
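Protease activity read with fluorogenic substrate DABCYL-γ-Abu-Ser-Gln-Asn-Tyr-Pro-Ile-Val-Gln-EDANS in 100 mM sodium acetate, 1 mM EDTA, 1 M NaCl, pH 4.7, 30 °C. Substrate and inhibitor (DMSO, 3% v/v final) preincubated 3 min, then enzyme added (7.5 nM final). Fluorescence (ex 340, em 490 nm) followed 3 min. 8–10 inhibitor concentrations; IC50 fitted to %inhibition = 100[I]0/(IC50+[I]0).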

Test [2] has as its target T1, Human immunodeficiency virus type 1 protease. Nature of the test: Inhibition of dimerization of HIV1 protease. The gist of the method:
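Zhang kinetic analysis using the same fluorogenic DABCYL/EDANS substrate assay (pH 4.7 acetate buffer, 30 °C, ex 340/em 490 nm). Initial substrate held constant; at least four protease concentrations (4.7–13.6 nM) tested at several inhibitor concentrations. Dimerization inhibition constant Kid derived from Zhang plots.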

In test [3] the target is Human immunodeficiency virus type 1 protease (Human immunodeficiency virus 1) (UniProt Q72874). Nature of the test: Inhibition of HIV1 protease at 5.7 uM. The gist of the method: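 Fluorogenic assay with DABCYL-γ-Abu-Ser-Gln-Asn-Tyr-Pro-Ile-Val-Gln-EDANS substrate, in 100 mM sodium acetate, 1 mM EDTA and 1 M NaCl at pH 4.7 and 30 °C, with 3% v/v DMSO final. Substrate and inhibitor were preincubated for 3 min. The reaction was started with HIV-1 protease (7.5 nM final). The fluorescence increase (ex 340/em 490 nm) was followed over 3 min and compared with a substrate-only blank to give % inhibition.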

A word on the IC50: it is the midpoint of a concentration-inhibition curve. Low values mean greater potency in that assay, high ones weaker potency in that assay. For orientation: Ki means a measure of affinity in units of concentration, obtained from inhibition or displacement. A high value points to lower affinity. On to `COC(=O)[C@@H](NC(=O)[C@H](CC(C)C)NC(=O)[C@@H](NC(=O)CCCOc1ccc2ccc(OCCCC(=O)N[C@@H](CCC(=O)OC(C)(C)C)C(=O)N[C@@H](CC(C)C)C(N)=O)nc2c1)C(C)C)C(C)C`, for which, in test [1], it took 1800 nM to reach half-maximal inhibition (IC50). Besides, the inhibitory constant (Ki) in test [2] is 530 nM.

In test [1], `COC(=O)[C@@H](NC(=O)[C@H](CC(C)C)NC(=O)[C@@H](NC(=O)CCCOc1ccc2ccc(OCCCC(=O)N[C@@H](CCC(=O)OC(C)(C)C)C(=O)N[C@@H](CC(C)C)C(N)=O)cc2c1)C(C)C)C(C)C` came in with an IC50 of 1100 nM. Moreover, the Ki in test [2] was 420 nM.

Regarding `COC(=O)[C@@H](NC(=O)[C@H](CC(C)C)NC(=O)[C@@H](NC(=O)CCCOc1ccc2ccc(OCCCC(=O)N[C@H](C(=O)N[C@@H](CC(C)C)C(=O)N[C@H](C(=O)OC)C(C)C)C(C)C)nc2c1)C(C)C)C(C)C`, the midpoint of inhibition in test [1], the IC50, lay at 1400 nM. The same compound returned an inhibitory constant (Ki) in test [2] of 130 nM.

Compound `CC[C@H](C)[C@H](NC(=O)[C@H](CCC(N)=O)NC(=O)CCCOc1ccc2ccc(OCCCC(=O)N[C@H](C(=O)N[C@@H](CC(C)C)C(=O)N[C@H](C(=O)OC)C(C)C)C(C)C)cc2c1)C(=O)N[C@H](C(N)=O)[C@@H](C)O` registered an IC50 in test [1] of 2800 nM. The same compound yielded a Ki in test [2] of 2300 nM.

On to `CC[C@H](C)[C@H](NC(=O)CCCOc1ccc2ccc(OCCCC(=O)N[C@H](C(=O)N[C@@H](CC(C)C)C(=O)N[C@H](C(=O)OC)C(C)C)C(C)C)cc2n1)C(=O)N[C@H](C(N)=O)[C@@H](C)O`, for which, in test [1], the IC50 worked out at 1700 nM and the affinity corresponds to a Ki of 4.3 µM. In test [2], this compound displayed a Ki of 250 nM.

Consider `COC(=O)[C@H](CC(C)C)NC(=O)[C@@H](NC(=O)CCCOc1ccc2ccc(OCCCC(=O)N[C@H](C(=O)N[C@@H](CC(C)C)C(=O)N[C@H](C(=O)OC)C(C)C)C(C)C)cc2c1)[C@@H](C)O`, for which, in test [1], the IC50 is 4000 nM and the affinity, expressed as Ki, was 10.3 µM. Further, in test [2], the inhibition constant (Ki) was 1400 nM.

`COC(=O)[C@@H](NC(=O)[C@H](CC(C)C)NC(=O)[C@@H](NC(=O)CCCOc1ccc2ccc(OCCCC(=O)N[C@@H](CCC(=O)O)C(=O)N[C@@H](CC(C)C)C(N)=O)cc2c1)C(C)C)C(C)C` came in with an IC50 in test [1] of 2800 nM. This compound also gave a Ki in test [2] of 900 nM.

As to `COC(=O)[C@@H](NC(=O)[C@H](CC(C)C)NC(=O)[C@@H](NC(=O)CCCOc1ccc2ccc(OCCCC(=O)N[C@H](C(=O)N[C@@H](CC(C)C)C(=O)N[C@H](C(=O)OC)C(C)C)C(C)C)cc2c1)C(C)C)C(C)C`, in test [1], half-maximal inhibition (IC50) was put at 3500 nM. Moreover, in test [2], the Ki was found to be 560 nM.

Take `COC(=O)[C@@H](NC(=O)[C@H](CC(C)C)NC(=O)[C@@H](NC(=O)CCCOc1ccc2ccc(OCCCC(=O)N[C@@H](Cc3ccc(O)cc3)C(=O)N[C@@H](CCC(=O)OC(C)(C)C)C(=O)N[C@@H](CC(C)C)C(N)=O)cc2c1)C(C)C)C(C)C`: in test [1], inhibition was half-maximal at 1100 nM (IC50). The compound also returned a Ki in test [2] of 230 nM.

`COC(=O)[C@H](CC(C)C)NC(=O)[C@@H](NC(=O)CCCOc1ccc2ccc(OCCCC(=O)N[C@H](C(=O)N[C@@H](CC(C)C)C(=O)N[C@H](C(=O)OC)C(C)C)C(C)C)cc2n1)[C@@H](C)O` came in with an IC50 in test [1] of 1400 nM. In test [2], this compound gave a Ki of 1500 nM.

In test [1], `COC(=O)[C@H](CC(N)=O)NC(=O)[C@H](CC(C)C)NC(=O)[C@@H](NC(=O)CCCOc1ccc2ccc(OCCCC(=O)N[C@H](C(=O)N[C@@H](CC(C)C)C(=O)N[C@H](C(=O)OC)C(C)C)C(C)C)cc2n1)[C@@H](C)O` showed an IC50 of 5100 nM. The Ki in test [2] is 80 nM.

Take `CC[C@H](C)[C@H](NC(=O)CCCOc1ccc2ccc(OCCCC(=O)N[C@H](C(=O)N[C@@H](CC(C)C)C(=O)N[C@H](C(=O)OC)C(C)C)C(C)C)cc2c1)C(=O)N[C@H](C(N)=O)[C@@H](C)O`: the IC50 in test [1] was found to be 4300 nM. Further, the figures for the Ki in test [1] and in test [2] were 6.2 µM and 1500 nM, respectively.

In general, inhibition refers to the share of the control response that was lost under treatment. Turning to `CC[C@H](C)[C@H](NC(=O)[C@H](CCC(N)=O)NC(=O)CCCOc1ccc2ccc(OCCCC(=O)N[C@H](C(=O)N[C@@H](CC(C)C)C(=O)N[C@H](C(=O)OC)C(C)C)C(C)C)cc2n1)C(=O)N[C@H](C(N)=O)[C@@H](C)O`, the inhibition in test [3] is 30%.

In turn, `CC[C@H](C)[C@H](NC(=O)CCCOc1ccc2ccc(OCCCC(=O)N[C@H](C(=O)N[C@@H](CC(C)C)C(=O)N[C@H](C(=O)OC)C(C)C)C(C)C)cc2n1)C(=O)N[C@H](C(=O)N[C@@H](CC(C)C)C(=O)OC)[C@@H](C)O` displayed an IC50 in test [1] of 5300 nM. This compound also gave a Ki in test [2] of 400 nM.

As to `COC(=O)[C@@H](NC(=O)[C@H](CC(C)C)NC(=O)[C@@H](NC(=O)CCCOc1ccc2ccc(OCCCC(=O)N[C@@H](CCC(=O)O)C(=O)N[C@@H](CC(C)C)C(N)=O)nc2c1)C(C)C)C(C)C`, the inhibition in test [3] worked out at 20%.

For the compound `COC(=O)[C@@H](NC(=O)[C@H](CC(C)C)NC(=O)[C@@H](NC(=O)CCCOc1ccc2ccc(OCCCC(=O)N[C@@H](Cc3ccc(O)cc3)C(=O)N[C@@H](CCC(=O)OC(C)(C)C)C(=O)N[C@@H](CC(C)C)C(N)=O)nc2c1)C(C)C)C(C)C`, the IC50 in test [1] turned out to be 1000 nM. The same compound had a Ki in test [2] of 410 nM.

The compound `CC[C@@H](C)[C@H](NC(=O)[C@@H](NC(=O)CCCOc1ccc2ccc(OCCCC(=O)N[C@H](C(=O)N[C@H](C(=O)N[C@H](C(=O)OC)C(C)C)[C@H](C)CC)[C@@H](C)O)nc2c1)[C@@H](C)O)C(=O)N[C@H](C(=O)OC)C(C)C` gave an inhibition in test [3] of 45%. The affinity in test [2], expressed as Ki, was 1900 nM.
